Assay results gathered from unrelated publications.
Protocols differ between the studies behind these lines.

Structure (SMILES)	test	test system	conditions	endpoint	value
c1ccc(C2CCN(c3nc(-c4cnn5cccnc45)nc4ccccc34)C2)nc1 (stereo not shown)	metabolic stability	human, liver microsomes		microsomal CLint	47 µL/min/mg
Cc1ccc(C(=O)N(CCCN)[C@@H](c2oc3cc(Cl)ccc3c(=O)c2Cc2ccccc2)C(C)C)cc1		human, plasma	intravenous, 2 mg/m², single dose, patients, infusion	clearance	26.6 mL/min
c1cnc2ccc(Nc3nc(NC4CC4)c4nc[nH]c4n3)cc2c1		human, plasma	oral, 100 mg/m², patients	CL/F	35.1 L/h
COc1cccnc1-c1nc2ccccn2c1Nc1ccc(F)cc1	metabolic stability	rat, hepatocytes		hepatocyte CLint	29 µL/min/10⁶ cells
COc1cc(C(=O)NC2CCN(C)CC2)c(F)cc1Nc1ncc(C(F)(F)F)c(Oc2cccc3c2C(=O)N(C)C3)n1		human, plasma	oral, 25 mg, multiple doses, once daily, patients	CL/F	8.34 L/h
COc1ccnc(-c2nc3ccccn3c2Nc2ccc(F)cc2)c1	metabolic stability	rat, hepatocytes		hepatocyte CLint	190 µL/min/10⁶ cells
CCNCCCNC/C=C\CNCCCNCC		human, plasma	intravenous, 150 mg, patients, infusion	clearance	5910 mL/min
c1ccc(-c2nc(NCc3nc4ccccc4o3)c3ccccc3n2)nc1	metabolic stability	human, liver microsomes		microsomal CLint	47 µL/min/mg
Fc1ccc(Nc2c(-c3cccc(F)n3)nc3ccccn23)cc1	metabolic stability	rat, hepatocytes		hepatocyte CLint	> 300 µL/min/10⁶ cells
OC[C@H]1O[C@@H](c2ccc(Cl)c(Cc3ccc(O[C@H]4CCOC4)cc3)c2)[C@H](O)[C@@H](O)[C@@H]1O		human, urine	oral, 10 mg, single dose	renal clearance	24.5 mL/min
